Drawing on ChEMBL document CHEMBL2034944, “Cytotoxic and anti-inflammatory triterpenoids from Toona ciliata” (J Nat Prod, 2012), this text covers IC50 for 13 compounds.

As a reminder, the IC50 is the point on the concentration scale where inhibition reaches its midpoint.

Common to all, as to format: functional, cell-based
One test deals with SMMC-7721. Put plainly: Cytotoxicity against human SMMC7721 cells after 48 hrs by MTT assay. The following applies: SMMC-7721, 48 h. A digest of the protocol:
(§1)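 MTT assay; cells grown in RPMI-1640 or DMEM with 10% FBS, 37 °C, 5% CO2. Adherent cells allowed to attach 12 h before dosing; suspension cells seeded just before dosing at 1 × 10^5 cells/mL. Exposure at 0.1, 1, 10, 100 and 500 μM in triplicate for 48 h. 5-fluorouracil and doxorubicin as positive controls. IC50 by Reed and Muench method.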
(In general: Formazan colour is commonly taken as a measure of viable cells.)

A further test has as its system KB. Put plainly: Cytotoxicity against human KB cells after 48 hrs by MTT assay. A digest of the protocol: as §1
The subject of a further test is MCF7. Put plainly: Cytotoxicity against human MCF7 cells after 48 hrs by MTT assay. The following applies: MCF7, 48 h. A digest of the protocol:
as §1

The next test relates to K562. Put plainly: Cytotoxicity against human K562 cells after 48 hrs by MTT assay. The following applies: K562, 48 h. In short, it runs like this: as §1
The nature of test [1]: Cytotoxicity against multidrug-resistant human MCF7/ADR cells after 48 hrs by MTT assay. The following applies: NCI/ADR-RES. A digest of the protocol:
as §1

Test [2] can be described thus: Cytotoxicity against human KB/VCR cells after 48 hrs by MTT assay. In short, it runs like this:
as §1

In another test the test system is RAW264.7. Kind of test: Antiinflammatory activity in mouse RAW264.7 cells assessed as inhibition of LPS-induced nitric oxide production pretreated for 2 hrs before LPS challenge measured after 18 hrs by Griess method. In short, it runs like this: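 RAW 264.7 mouse macrophages in RPMI 1640 with 10% heat-inactivated FBS, penicillin/streptomycin, 37 °C, 5% CO2. Seeded 1 × 10^5 per well, 24 h, then pretreated 2 h with compounds at 40, 20, 10, 5, 2.5 μM (DMSO ≤0.1% final). LPS 2 μg/mL for 18 h. Supernatant nitrite read with Griess reagent at 540 nm against NaNO2 standard curve; n = 4; IC50.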

Consider `C[C@@H]([C@@H](O)[C@H](O)[C@H](O)C(C)(C)O)[C@@H]1CC[C@]2(C)C3=CC[C@H]4C(C)(C)C(=O)CC[C@]4(C)[C@H]3CC[C@@]12C`, for which the IC50 in the test with SMMC-7721 amounted to 19.4 µM; in the test with KB, 10.2 µM; in the test on MCF7, 17.1 µM; in the test on K562 it was 11.2 µM; in test [1], 22.6 µM; in test [2], 32.1 µM.
Regarding `C=C1[C@@H]([C@@]2(C)C=CC(=O)C(C)(C)[C@@H]2CC(=O)OC)[C@H](OC(C)=O)[C@H](OC(C)=O)[C@@]2(C)[C@H](C3=CCOC3=O)C[C@H]3O[C@]132`, the IC50 (in the test on SMMC-7721; in the test on KB; in the test with MCF7; with K562; in test [1]; in test [2]) was more than 50 µM each time. Further, in the test on RAW264.7, the 50% inhibitory concentration (IC50) stood at 20.9 µM.
As to `C=C1[C@@H]([C@@]2(C)C=CC(=O)C(C)(C)[C@@H]2CC(=O)OC)[C@@H](OC(C)=O)[C@H](OC(C)=O)[C@@]2(C)[C@H](C3=CC(O)OC3=O)C[C@H]3O[C@]132` (stereo partly specified), the IC50 in the test with RAW264.7 worked out at 41.4 µM.
The same measure, in the same setting: the value for `C=C1[C@@H]([C@@]2(C)C=CC(=O)C(C)(C)[C@@H]2CC(=O)OC)[C@@H](OC(C)=O)[C@H](OC(C)=O)[C@@]2(C)[C@H](C3=CC(=O)OC3O)C[C@H]3O[C@]132` (stereo partly specified) was 38.9 µM; that for `C[C@@H]1C[C@H]2[C@@H]3CCC4=CC(=O)C=C[C@]4(C)[C@@]3(F)[C@@H](O)C[C@]2(C)[C@@]1(O)C(=O)CO` [DEXAMETHASONE] was 0.98 µM.
Take `COc1cccc2c1C(=O)c1c(O)c3c(c(O)c1C2=O)C[C@@](O)(C(=O)CO)C[C@@H]3O[C@H]1C[C@H](N)[C@H](O)[C@H](C)O1` [DOXORUBICIN]: the figures for the IC50 in test [1] and in test [2] were more than 50 µM and 0.45 µM, respectively.
Take `O=c1[nH]cc(F)c(=O)[nH]1` [FLUOROURACIL]: the IC50 with SMMC-7721 is more than 100 µM; in the test with KB, 6.8 µM; in the test with MCF7, more than 100 µM; in the test with K562, 2.1 µM; in test [1], more than 100 µM; in test [2] it was 33.4 µM.
For the compound `CC(C)(O)[C@@H]1OC[C@H]([C@@H]2CC=C3[C@]4(C)C(=O)C[C@H]5C(C)(C)C(=O)C=C[C@]5(C)[C@H]4[C@H](O)C[C@]32C)C[C@H]1O` [TOONACILIATAVARIN A], the IC50 (in the test on SMMC-7721; with KB; in the test with MCF7; with K562; in test [1]; in test [2]) was more than 50 µM in each case. The concentration for half-maximal inhibition (IC50) in the test on RAW264.7 turned out to be 9.4 µM.
`CC(=O)O[C@@H]1C[C@H]2C(C)(C)C(=O)C=C[C@]2(C)[C@H]2[C@H](O)C[C@]3(C)C(=CC[C@H]3[C@H]3CO[C@@H](C(C)(C)O)[C@H](O)C3)[C@@]21C` [TOONACILIATAVARIN B]: the IC50 (in the test on SMMC-7721; in the test with KB; in the test on MCF7; in the test on K562; in test [1]; in test [2]) was more than 50 µM throughout. Also, the IC50 in the test on RAW264.7 worked out at 7.9 µM.
`CC(=O)O[C@@H]1C[C@H]2C(C)(C)C(=O)C=C[C@]2(C)[C@H]2[C@H](O)C[C@]3(C)C(=CC[C@H]3[C@H]3COC(C)(C)[C@@H](O)[C@H](O)C3)[C@@]21C` [TOONACILIATAVARIN C]: the IC50 (in the test on SMMC-7721; in the test on KB; in the test with MCF7; in the test on K562; in test [1]; in test [2]) was more than 50 µM each time. Besides, the IC50 in the test with RAW264.7 is 11 µM.
On to `CC1(C)OC[C@H]([C@@H]2CC[C@]3(C)C4=CC[C@H]5C(C)(C)[C@@H](O)CC[C@]5(C)[C@H]4CC[C@@]23C)C[C@@H](O)[C@@H]1O` [TOONACILIATAVARIN D], for which the IC50 is 31.4 µM in the test on SMMC-7721; 39.5 µM with KB; more than 50 µM with MCF7; 43.1 µM in the test on K562; more than 50 µM in test [1]; more than 50 µM in test [2]. For the same compound, in the test with RAW264.7, the IC50 is 33.4 µM.
On to `CC1(C)C(=O)C=C[C@]2(C)C3=CC[C@@]4(C)[C@H](C5=CC(=O)OC5O)C[C@H]5O[C@]54[C@]3(C)C(=O)C[C@@H]12` (stereo partly specified) [TOONACILIATAVARIN F], for which the half-inhibitory concentration (IC50) (in the test with SMMC-7721; in the test with KB; with MCF7; in the test with K562; in test [1]; in test [2]) was more than 50 µM throughout. Moreover, the IC50 in the test on RAW264.7 worked out at 28.8 µM.
As to `CC1(C)C(=O)C=C[C@]2(C)C3=CC[C@@]4(C)[C@H](C5=CC(O)OC5=O)C[C@H]5O[C@]54[C@]3(C)C(=O)C[C@@H]12` (stereo partly specified) [TOONACILIATAVARIN G], the half-inhibitory concentration (IC50) (with SMMC-7721; with KB; in the test with MCF7; in the test on K562; in test [1]; in test [2]) was more than 50 µM throughout. In addition, the IC50 in the test on RAW264.7 was determined as 15.2 µM.
